# CASP6 VEID inh – blocks human caspase-6 cleavage activity; purified caspase-6, Z-VEID-R110 cleavage fluorescence; inhibition, % at 12.5 µM; 350,000 compounds, 0.53% hits;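 active = mean inhibition across replicates at least about 35%, with every replicate also reaching that limit, limit read from the data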;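 note: 0% = median of neutral control wells and 100% = no fluorescence left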
# Target sequence (P55212 24-179 limits assumed): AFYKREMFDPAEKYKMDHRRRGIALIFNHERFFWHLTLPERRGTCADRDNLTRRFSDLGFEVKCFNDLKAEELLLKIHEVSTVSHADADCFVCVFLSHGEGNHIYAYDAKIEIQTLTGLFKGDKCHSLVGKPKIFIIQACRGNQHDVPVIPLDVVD
# Target sequence (P55212 194-293 limits assumed): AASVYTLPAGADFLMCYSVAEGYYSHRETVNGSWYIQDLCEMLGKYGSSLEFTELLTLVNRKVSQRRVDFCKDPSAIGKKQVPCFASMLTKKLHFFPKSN
# UHRF1 binding – human UHRF1 methylated DNA binding inhibitors; Q96T88; UHRF1 binding to methylated oligo, TR-FRET; inhibition, % at 4.4 µM; 370,000 compounds, 0.75% hits; AID 687016; in the data active = inhibition above about 21%;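 note: UHRF1 SRA domain binding a hemimethylated CpG hairpin DNA probe; 0% = median of test compound wells and 100% = reference inhibitor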
# TDP2 inh – TDP2 (human) inhibition, absorbance primary screen | inhibition, % at 12.8 µM | 370,000 compounds, 0.34% hits | recombinant TDP2, T5PNP hydrolysis, p-nitrophenol absorbance 415 nm | AID 720702 | O95551;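 active = inhibition above the mean of all tested compounds plus 3 SD, set per campaign, cut at about 25% in these data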;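 note: 0% = DMSO with enzyme and 100% = buffer with substrate but no TDP2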
# Target sequence (O95551 whole entry, looked up): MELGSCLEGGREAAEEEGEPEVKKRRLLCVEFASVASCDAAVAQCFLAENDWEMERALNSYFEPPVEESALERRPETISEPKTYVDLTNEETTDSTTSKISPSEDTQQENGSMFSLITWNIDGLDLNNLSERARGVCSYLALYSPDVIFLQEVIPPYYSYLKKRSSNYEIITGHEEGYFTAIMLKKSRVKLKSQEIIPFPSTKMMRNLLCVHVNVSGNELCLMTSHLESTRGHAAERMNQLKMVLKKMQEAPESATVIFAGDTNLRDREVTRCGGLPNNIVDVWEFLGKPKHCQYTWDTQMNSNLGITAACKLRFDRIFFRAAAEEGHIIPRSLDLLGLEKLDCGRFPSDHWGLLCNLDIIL
#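 System: recombinant human TDP2 / Amount: 120 nM TDP2 per well / Also added: 5 mM T5PNP chromogenic substrate / Doses: 12.8 µM single point, 1% DMSO / Incubation: 2 h at 37 °C / Detection: p-Nitrophenol epi absorbance / Evaluation: % inhibition relative to enzyme-containing and enzyme-free wells / Repeats: singlicate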
# LEDGF integ inh – blocks HIV-1 LEDGF/p75-dependent DNA integration | TR-FRET IN-LEDGF/p75 DNA integration, Eu/Cy5 | inhibition, % at 3.7 µM | 370,000 compounds, 0.64% hits;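 active = inhibition above the screen-wide mean plus 3 SD, cut at about 13% in these data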;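 note: signal is the Cy5 over europium emission ratio at 671 and 618 nm; 0% = plate median of compound wells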
# NSD2 inh – inhibitors of human histone methyltransferase NSD2 | O96028 | NSD2 peptide methylation, AlphaScreen, 120 min | inhibition, % at 12.5 µM | 310,000 compounds, 0.54% hits; in the data active = inhibition above about 50%
# MBD2 inh – MBD2-methylated oligo binding inhibition; Q9UBB5; TR-FRET, MBD2 binding to methylated oligonucleotide; inhibition, % at 4.4 µM; 370,000 compounds, 0.31% hits; AID 686964; in the data active = inhibition above about 13%
# Numbers without * were called inactive; . = not tested or not shown; ! = not active in a repeat. Compounds with a hit are over-represented: about 1.8% of the library has one in this group of screens.
SMILES,CASP6 VEID inh,UHRF1 binding,TDP2 inh,LEDGF integ inh,NSD2 inh,MBD2 inh
C[C@@H]1CN([C@@H](C)CO)C(=O)c2cccc(NC(=O)c3ccncc3)c2O[C@@H]1CN(C)C(=O)Nc1ccc2c(c1)OCO2,0,.,.,.,.,.
CO[C@H]1CN(C)C(=O)c2cc(NC(=O)C3CC3)ccc2OC[C@H](C)N(C(=O)c2cccnc2)C[C@@H]1C,-1,.,.,.,.,.
CC(C)C#Cc1cnc2c(c1)C(=O)N([C@H](C)CO)C[C@@H](C)[C@H](CN(C)C(=O)Nc1ccccc1)O2,0,.,.,.,.,.
O=C(C[C@H]1CC[C@@H]2[C@H](COC[C@@H](O)CN2CC2CCCC2)O1)NCC1CC1,1,.,.,.,.,.
CC(C)CNC(=O)C1Nc2ccccc2C2C=CCC12 (stereo not drawn),0,-8,-2,2,.,2
Cc1noc(C)c1NC(=O)Nc1ccc2c(c1)CC(=O)N([C@H](C)CO)C[C@@H](C)[C@H](CN(C)C(=O)Nc1ccc(C(F)(F)F)cc1)O2,-3,.,.,.,.,.
O=C(C[C@H]1C=C[C@@H](NC(=O)Nc2ccc(C(F)(F)F)cc2)[C@H](CO)O1)NCc1ccccn1,1,.,.,.,.,.
NNS(=O)(=O)c1ccc2c(c1)Cc1cc(S(=O)(=O)NN)ccc1-2,48*,5,-6,6,-2,4
Cc1ccc(NC(=S)NCC2CCCO2)cc1C (stereo not drawn),.,0,12,2,7,0
O=C(Nc1ccc(S(=O)(=O)NCC2CCCO2)cc1)c1ccc(Cl)cc1[N+](=O)[O-] (stereo not drawn),2,3,2,2,1,-6
CCC(=O)Nc1ccc2c(c1)OC[C@@H](C)N(C(=O)C1CCC1)C[C@@H](C)[C@@H](OC)CN(C)C2=O,-1,.,.,.,.,.
CCCCN1C(=O)C(=O)NC[C@@H]1CC1CCCCC1,-2,48*,-4,6,-1,10
COC(=O)c1cn(CC(=O)N2CCC3(CC2)C(=O)NCN3c2ccccc2)nn1,0,.,.,.,.,.
O=C(O)c1ccccc1NC(c1ccccc1)c1ccc2cccnc2c1O (stereo not drawn),12,-7,0,-5,.,-4
O=C(NN1C(=O)CSC1=S)C(=O)NN1C(=O)CSC1=S,51*,19,1,29*,-340,4
Cc1ccc(C(=O)N2CCC3(CC2)Oc2ccc(Cl)cc2C(=O)C32CC(c3cccnc3)=NO2)s1 (stereo not drawn),0,1,4,-1,.,4
COc1cccc(C(=O)Nc2ccc3c(c2)OC[C@@H](C)N(C)C[C@@H](C)[C@@H](OC)CN(C)C3=O)c1,-1,.,.,.,.,.
O=C(N/N=C/c1cc(Br)c(O)c(Br)c1O)c1cccnc1,40*,-4,-7,-1,17,-6
O=C(Cc1ccccn1)NCC[C@H]1CC[C@@H](NC(=O)c2ccccc2F)[C@H](CO)O1,1,.,.,.,.,.
CO[C@H]1CN(C)C(=O)c2cc(NS(C)(=O)=O)ccc2OC[C@H](C)NC[C@H]1C,-2,.,.,.,.,.
CO[C@H]1CN(C)C(=O)c2cc(NC(C)=O)ccc2OC[C@@H](C)N(S(=O)(=O)c2cn(C)cn2)C[C@@H]1C,0,.,.,.,.,.
CCN1[C@H](C(=O)NCc2cccc(OC)c2)[C@@H](CO)[C@@H]2Cn3c(ccc(C4=CCCC4)c3=O)[C@@H]21,-2,.,.,.,.,.
CC(C)N(C(=O)[C@H]1C[C@H](CC(=O)NCCCN(C)C)C(=O)N2CCc3c([nH]c4cc(CCC(=O)N(C)C)ccc34)[C@]12C)C(C)C,-16,21*,-10,5,.,5
CC(C)=C1C(=O)NN(c2ccc(F)c(Cl)c2)C1=O,68*,-1,2,2,4,-2
CNC[C@@H]1Oc2c(NS(=O)(=O)c3cn(C)cn3)cccc2C(=O)N([C@@H](C)CO)C[C@@H]1C,-2,.,.,.,.,.
SMILES,CASP6 VEID inh,UHRF1 binding,TDP2 inh,LEDGF integ inh,NSD2 inh,MBD2 inh
COc1ccc(NC(C)=O)cc1NC(=O)CSc1nnc(-c2ccccc2)n1N,0,26*,18,0,-3,13
Cc1ccc(S(=O)(=O)N2CCC(C(=O)OCC(=O)NCCc3ccccc3)CC2)cc1C,5,40*,7,0,-1,-6
COc1cc(NC(=O)c2cc(C)on2)cc(C(=O)Nc2cccc(C(F)(F)F)c2)c1,-2,93*!,-1,2,.,-3
CS(=O)(=O)c1ccc(Nc2nc(C(N)COCc3ccccc3)cs2)cc1 (stereo not drawn),46*,4,-16,-2,3,0
Cc1cc(Cl)ccc1OC(C)C(=O)Nc1ccccc1N1CCOCC1 (stereo not drawn),.,21*,4,10,-2,12
CC(C)c1ccc(S(=O)(=O)N2CCN(CC(=O)c3ccc(O)c(O)c3)CC2)cc1,57*,2,0,36*,96*,-5
Cc1c(-c2ccc(F)cc2)nc(N)c(C#N)c1-c1cccnc1,4,-1,13,-6,-2,2
CCCN1[C@H](CO)[C@H](c2ccc(C#Cc3ccccc3)cc2)[C@@H]1CNC1CCCC1,0,.,.,.,.,.
CCc1ccc2[nH]c3nc(N/N=C/c4cccc(O)c4)nnc3c2c1,1,43*,17,2,-2,-7
COc1cc(NC(=O)CCc2nnc3ccc(N4CCCC4)nn23)cc(OC)c1OC,1,23*,10,0,1,7
COC(=O)c1sccc1NC(=O)Nc1ccccc1F,-1,23*,-4,-1,-2,3
CS(=O)(=O)N(CC(=O)N1CCCCCC1)c1ccc(Cl)cc1,0,29*,6,7,-4,-2
C/C(=N/NS(=O)(=O)c1ccc(Cl)cc1)c1cccc(NC(=O)c2ccncc2)c1,92*,0,7,1,0,-2
O=C(C[C@@H]1C=C[C@@H](NC(=O)C2CCOCC2)[C@@H](CO)O1)NCC1CCCCC1,0,.,.,.,.,.
C[C@H]1CCCCO[C@@H](CN(C)S(=O)(=O)c2ccccc2)[C@@H](C)CN([C@@H](C)CO)C(=O)c2cc(NS(C)(=O)=O)ccc2O1,0,.,.,.,.,.
Cc1cc(=O)[nH]c(SCC(=O)NCc2ccc3c(c2)OCO3)n1,-1,-1,-8,-1,3,-1
CC(C)C(C(=O)NC1CCCC1)N(CC1CCCO1)C(=O)CNS(=O)(=O)c1ccc(F)cc1 (stereo not drawn),2,28*,4,2,.,-3
CN1CCN(C(=O)Cn2ncc3c([nH]c4ccccc43)c2=O)CC1,-4,23*,10,4,2,4
O=C1C(=Cc2cn(-c3ccccc3)nc2-c2ccc(OCc3ccccc3)cc2)SC(=S)N1CCS(=O)(=O)O,75*,0,-2,1,.,7
CCc1nc(Sc2nnnn2-c2ccccc2)c2c3c(sc2n1)CCCC3,-3,42*,-4,-5,0,2
Cc1ccc(N2C(=O)[C@@H]3[C@H](C2=O)C2c4ccccc4C=CN2[C@@H]3C(=O)c2ccco2)c(C)c1 (stereo partly drawn),.,-7,26*,10,.,-7

# Assay outcomes from PubChem.
